Screens (PubChem)
Compounds with a hit are over-represented: about 1.8% of the library has one in this group of screens.
S1P2 ag: S1P2 (human) receptor agonism. O95136. S1P2-expressing cell line, agonist reporter read-out. activation, % at 4.5 µM. actives 0.46% (n = 97,000). AID 729; in the data active means activation above about 16%;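 further: 0% = vehicle low control and 100% = maximal reference agonist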
S1P2 blocker: antagonists of human S1P2 receptor. O95136. cell-based S1P2 antagonist assay, inhibition at 5 uM. inhibition, % at 5 µM. actives 0.21% (n = 97,000); in the data active means inhibition above about 45%;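 further: CRE beta-lactamase reporter cells expressing human S1P2 stimulated with S1P; 0% = agonist at EC80 alone and 100% = agonist plus reference antagonist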
GALR2 agonist: agonists of human galanin receptor 2 (GALR2) | O43603 | GALR2-expressing cells, agonist activation read-out | activation, % (test concentration not listed) | actives 0.48% (n = 140,000) | AID 803; in the data active means activation above about 5%, passing the limit was not always enough;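 further: 0% = vehicle buffer wells and 100% = reference agonist at full effect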
Target sequence (O43603 whole entry, looked up): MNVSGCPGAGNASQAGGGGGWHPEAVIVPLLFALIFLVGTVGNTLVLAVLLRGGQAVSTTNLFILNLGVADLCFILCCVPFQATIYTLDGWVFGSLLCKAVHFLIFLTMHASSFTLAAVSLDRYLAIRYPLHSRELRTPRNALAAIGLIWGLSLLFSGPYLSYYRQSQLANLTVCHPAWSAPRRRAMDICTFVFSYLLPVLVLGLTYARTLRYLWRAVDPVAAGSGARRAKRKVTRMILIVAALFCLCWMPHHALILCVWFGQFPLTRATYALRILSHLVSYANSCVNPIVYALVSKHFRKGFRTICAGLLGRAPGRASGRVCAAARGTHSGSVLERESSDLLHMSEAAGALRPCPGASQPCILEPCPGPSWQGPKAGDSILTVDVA
Rev-RRE block: HIV Rev-RRE protein-RNA interaction inhibition | Rev peptide-RRE RNA binding, FRET | inhibition, % at 8 µM | actives 0.79% (n = 97,000) | P05866;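 active means inhibition above the screen-wide mean plus 3 SD, cut at about 35% in these data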;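 further: 0% = median DMSO wells and 100% = median Neomycin B control wells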
Target sequence (P05866 whole entry, looked up): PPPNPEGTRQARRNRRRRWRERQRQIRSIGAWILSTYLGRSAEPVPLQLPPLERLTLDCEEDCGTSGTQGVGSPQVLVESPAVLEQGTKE
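Test system – labelled RRE RNA duplex and labelled Rev peptide · Reagent – labelled Rev peptide · Doses – one concentration, 8 µM nominal · Incubation – 5 + 15 min at 25 °C · Signal – FRET fluorescence readout · Read-out basis – % inhibition of FRET ratio versus controls · Control set – DMSO wells as 0% and neomycin B wells as 100% inhibition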
EphB4 antag: blocks human EphB4 binding to ephrin-B2. P54760. EphB4 LBD / TNYL-RAW-Alexa532 peptide, fluorescence polarization. inhibition, % at 7 µM. actives 0.15% (n = 97,000). AID 720;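 active means inhibition above the screen-wide mean inhibition plus 3 SD, cut at about 15% in these data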;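 further: 0% = DMSO wells and 100% = excess unlabeled TNYL-RAW peptide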
GALR2 antag: blocks the human galanin receptor 2; O43603; GALR2-expressing cells, antagonist mode; inhibition, % at 4 µM; actives 0.39% (n = 140,000); AID 828; in the data active means inhibition above about 27%;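 further: cells stimulated with galanin 1-16 at roughly its EC80; 0% = agonist challenge control and 100% = basal control without agonist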
An asterisk follows results filed as active; [ ] = remark or other dose.

Screening CN(C)/N=C/C=C1\CC/C(=C\c2ccc(Br)cc2)C1=O returned S1P2 ag 0.8, S1P2 blocker -37.9, GALR2 agonist -3.0, Rev-RRE block 71.5*, EphB4 antag -8.3 and GALR2 antag -5.6.
Screening CC(CC(=O)Nc1nncs1)c1ccccc1 (centres undefined) returned S1P2 ag -10.8, S1P2 blocker 9.2, GALR2 agonist -3.6, Rev-RRE block 5.2, EphB4 antag 0.4 and GALR2 antag 13.5.
For Cc1cc(-c2ccccc2)nc(N2CCC(C(=O)NCC3CCCCC3)CC2)n1 the results were S1P2 ag -3.0, S1P2 blocker -2.6, GALR2 agonist -1.1, Rev-RRE block 2.7, EphB4 antag -0.1 and GALR2 antag 4.8.
`Cc1ccc(C(=O)c2cc([N+](=O)[O-])ccc2N2CCOCC2)cc1` gave GALR2 agonist 1.1 and GALR2 antag 6.4.
Screening CCC(C)(C)NC(=O)c1ccc2c(c1)S(=O)(=O)c1ccccc1C2=O returned S1P2 ag 22.7*, S1P2 blocker -41.0, GALR2 agonist 0.6, Rev-RRE block -0.7, EphB4 antag 0.8 and GALR2 antag -18.7.
`CN(C)CCN(C)Cc1ccccc1Sc1cccc2ccccc12` gave GALR2 agonist 0.4 and GALR2 antag -6.2.
`CCCOc1ccc(C2C(C(=O)OC)=C(C)N=C3SCCC(=O)N32)cc1OCC` (centres undefined) gave S1P2 ag 25.3*, S1P2 blocker -41.2, GALR2 agonist 1.0, Rev-RRE block 6.6, EphB4 antag -4.7 and GALR2 antag -8.8.
Screening Cc1cc(/C=N/n2cnnc2)c(C)n1-c1ccc(OCc2ccc(F)cc2)cc1 returned S1P2 ag -5.0, S1P2 blocker 69.2*, GALR2 agonist -0.3, Rev-RRE block -0.3, EphB4 antag 8.6 and GALR2 antag 7.1.
COc1cc(/C=C(/C#N)c2nc3ccccc3[nH]2)ccc1OCC(=O)Nc1ccccc1C was read as S1P2 ag 3.5, S1P2 blocker 8.0, GALR2 agonist -0.6, Rev-RRE block -0.3, EphB4 antag 3.5 and GALR2 antag -18.7.
Screening CCOC(=O)c1ccc2c(c1)N(CC)/C(=C\C=C1/SC(=S)N(CC)C1=O)N2CC returned S1P2 ag -1.1, S1P2 blocker -9.9, GALR2 agonist -0.6, Rev-RRE block 133.3*[fluorescence artefact?], EphB4 antag -16.4 and GALR2 antag -1.5.
Cc1cccc(C)c1OCc1nnc(SCC(=O)Nc2nccs2)n1-c1ccccc1 was read as S1P2 ag -0.1, S1P2 blocker 8.2, GALR2 agonist 6.5*, Rev-RRE block 2.5, EphB4 antag -0.1 and GALR2 antag -6.8.
Cc1cccc(S(=O)(=O)c2c(N)n(Cc3ccco3)c3nc4ccccc4nc23)c1 was read as S1P2 ag -4.6, S1P2 blocker -13.4, GALR2 agonist 1.0, Rev-RRE block 74.1*, EphB4 antag -0.6 and GALR2 antag 1.5.
Screening CCn1c(CSc2nccn2C)nc2cc(C(=O)O)ccc21 returned S1P2 ag -2.0, S1P2 blocker 0.1, GALR2 agonist -1.6, Rev-RRE block 21.8, EphB4 antag 15.4* and GALR2 antag 6.1.
Oc1c(CN2CCCCC2)cc(COCc2ccccc2)c2cccnc12 was read as S1P2 ag -3.6, S1P2 blocker 21.9, GALR2 agonist -1.2, Rev-RRE block 8.5, EphB4 antag 19.8* and GALR2 antag 13.5.
CCCc1c2ccccc2nc2ccccc12 was read as GALR2 agonist 0.2 and GALR2 antag -5.9.
`COC(=O)C1=C(C)N(C)C(C)=C(C(=O)OC)C1c1ccsc1` gave S1P2 ag -3.6, S1P2 blocker 12.4, GALR2 agonist -0.8, Rev-RRE block -3.8, EphB4 antag -6.6 and GALR2 antag 0.2.
Screening COc1ccc(O)c(C(=O)c2cc(C#N)c(=O)n(-c3c(C)n(C)n(-c4ccccc4)c3=O)c2)c1 returned S1P2 ag -9.4, S1P2 blocker 9.3, GALR2 agonist -1.7, Rev-RRE block 91.8*[fluorescence artefact?], EphB4 antag -6.8 and GALR2 antag -0.1.
For COc1cc(OC)c(-c2c3cc(O)c(=O)cc-3oc3cc(O)c(O)cc23)cc1OC the results were GALR2 agonist -1.5 and GALR2 antag 20.6.
`Cc1ccc(/C=C/C(=O)Nc2sc3c(c2C#N)CCCC3)o1` gave GALR2 agonist 5.7* and GALR2 antag 1.5.
For COc1cc(/C=C(/C#N)c2nc3ccccc3[nH]2)ccc1OCC(=O)Nc1ccccc1C(C)C the results were S1P2 ag 18.9*, S1P2 blocker 1.9, GALR2 agonist -1.5, Rev-RRE block -5.1, EphB4 antag -1.1 and GALR2 antag 4.2.
`CC(=O)N1C(=O)C(=C2C=C(C)OC(C)=C2)c2ccccc21` gave S1P2 ag -13.8, S1P2 blocker 5.5, GALR2 agonist -0.7, Rev-RRE block 110.2*[fluorescence artefact?], EphB4 antag -0.8 and GALR2 antag 3.4.
Screening CCOC(=O)CC(NS(=O)(=O)Cc1ccccc1)c1ccc(C)cc1 (centres undefined) returned GALR2 agonist -0.5 and GALR2 antag 1.9.
For COC(=O)c1sccc1NC(=O)COc1ccccc1Cl the results were GALR2 agonist -2.0 and GALR2 antag 19.4.
Screening CCCNC(=O)c1ccccc1NC(=O)c1ccccc1N(C)S(=O)(=O)c1ccc(C)cc1 returned S1P2 ag -3.8, S1P2 blocker 2.3, GALR2 agonist -1.0, Rev-RRE block 4.8, EphB4 antag 2.4 and GALR2 antag -7.0.
For O=C(CSc1nnc(-c2ccccn2)n1Cc1ccccc1)NC1CCCC1 the results were S1P2 ag -5.2, S1P2 blocker 0.7, GALR2 agonist -1.1, Rev-RRE block 7.2, EphB4 antag 15.8* and GALR2 antag 9.4.
`CCOC(=O)C1=C(CSc2nc(-c3ccccc3)ccc2C#N)OC(N)=C(C#N)C1c1ccc(OC)cc1` (centres undefined) gave S1P2 ag -4.9, S1P2 blocker -1.7, GALR2 agonist 0.3, Rev-RRE block 44.0*, EphB4 antag -3.0 and GALR2 antag 7.3.
`O=C(CSc1nnc(-c2ccc(Br)cc2)n1CCc1ccccc1)NC1CCS(=O)(=O)C1` (centres undefined) gave GALR2 agonist 1.2 and GALR2 antag 9.7.
Cc1cc(C)c(S(=O)(=O)NCc2cn3c(C)csc3n2)c(C)c1 was read as S1P2 ag -5.5, S1P2 blocker 12.8, GALR2 agonist 0.1, Rev-RRE block -3.5, EphB4 antag -5.9 and GALR2 antag 3.5.
For Nc1nc2nc(-c3ccc(OCc4ccccc4)cc3)cc(C(F)(F)F)n2n1 the results were S1P2 ag 33.1*, S1P2 blocker -69.5, GALR2 agonist 5.0, Rev-RRE block 3.6, EphB4 antag -3.7 and GALR2 antag 2.0.
`CCOC(=O)N/N=C(\C)c1ccc(OC(F)F)cc1OC(F)F` gave GALR2 agonist -1.1 and GALR2 antag 6.5.
CCOC(=O)C1=C(CSc2nc3c(cc2C#N)CN(C)CC3)OC(N)=C(C#N)C1c1ccncc1 (centres undefined) was read as GALR2 agonist -1.4 and GALR2 antag 5.9.
